Measured values gathered from unrelated publications.
Protocols differ between the studies behind these lines.
Target: Phosphatidylinositol 4,5-bisphosphate 3-kinase catalytic subunit gamma isoform (PIK3CG, Homo sapiens, UniProt P48736)

COc1ccc2[nH]c3c4[nH]c5ccc(OC)cc5c4c4c(c3c2c1)C(=O)NC4=O  remaining binding (binding; 1 µM): 87%
Cc1nc(NC(=O)N2CCC[C@H]2C(N)=O)sc1-c1ccnc(C(C)(C)C(F)(F)F)c1  inhibition (enzyme activity, inhibitor, ADP detection; 10 µM): 73.3%
N#Cc1ccc(NC(=O)Nc2ccccc2)cc1  remaining binding (cell-free assay, competition with immobilised ligand; 25 µM): 77%
C#Cc1cnc(Nc2ccnc(CO)c2)nc1Nc1ccccc1S(C)(=O)=NC#N (stereo not shown)  remaining signal (cell-free assay; 1 µM): 15%
CO[C@@H]1[C@H](N(C)C(=O)c2ccccc2)C[C@H]2O[C@]1(C)n1c3ccccc3c3c4c(c5c6ccccc6n2c5c31)C(=O)NC4  inhibition (enzyme activity, inhibitor; 1 µM): 34%
C1=C/COCc2cc(ccc2OCCN2CCCC2)Nc2nccc(n2)-c2cccc(c2)COC/1  remaining binding (binding; 0.1 µM): 4.3%
CC#CC(=O)N1CCC[C@H]1c1nc(-c2ccc(C(=O)Nc3ccccn3)cc2)c2c(N)nccn12  inhibition (enzyme activity, inhibitor; 1 µM): 0%
COc1ccc2oc(-c3ccc4nc(N)oc4c3)c/c(=N\c3ccccc3NC(=O)CCN)c2c1  remaining activity (enzyme activity, inhibitor; 1 µM): 98%
CCCCC(=O)Nc1ccc(-c2ccc3ncn(CCC)c(=O)c3c2)cn1  remaining binding (binding, competition with immobilised ligand; 0.5 µM): 100%
C[C@H]1CC[C@H](n2c3cnccc3c3cnc(Nc4ccc5c(n4)CCN(C(=O)CO)C5)nc32)CC1  remaining signal (cell-free assay; 1 µM): 47%
